Source: PubChem (Broad Institute)
Only a sample is shown.
PGC1a acetyl up – raises PGC1a acetylation signal in U2OS cells; U2OS PGC1a acetylation AlphaScreen, overnight; AID 651723; activation, % at 15.6 µM; hit rate 0.21% among 350,000;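 active = every replicate reaching activation of at least 50%, whatever the mean replicate activation; inconclusive = replicates that disagree or another doubt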;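 note: hits raise the AlphaScreen acetylation signal above neutral controls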
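detection = AlphaScreen lysate read | assay system = U2OS cells expressing flag-PGC1a plus GCN5 | input = 7000 cells/well | dosing = one concentration | times = compound overnight at 37 °C, each detection step 1 h RT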
Hep G6PC suppr – PGC-1a acetylation activators affecting G6PC expression in hepatocytes; shares compounds with PGC1a acetyl up; primary mouse hepatocytes, G6PC mRNA qPCR, forskolin; G6PC suppression (normalized activity, % of positive control; higher = more suppression), % at 26 µM; 240 tested, under 10 active; AID 743463;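 active = dose curves showing G6PC suppression whose half-maximal dose is at most twice the top valid dose; inconclusive = flat curves with moderate negative activity, or unreliable fits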;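 note: G6PC expression relative to GAPDH housekeeping gene as delta delta Ct; 0% = median of neutral control wells and 100% = median of positive control wells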
Hep PCK1 suppr – PGC-1a acetylation activator altering hepatocyte PCK1 expression; shares compounds with PGC1a acetyl up; primary mouse hepatocytes, PCK1 mRNA qPCR, forskolin-stimulated; PCK1 expression decrease, unspecified at 26 µM; 230 tested, under 10 active; AID 743465;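 active = compounds lowering PCK1 expression whose fitted half-maximal concentration is at most twice the top tested dose; inconclusive = flat fit with moderate opposite-direction effect, or poor fit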;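 note: values are delta delta Ct of PCK1 relative to GAPDH; higher delta delta Ct means lower PCK1 expression so positive values indicate hits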
Hep PGC-1a down – PGC-1a acetylation activators affecting PGC-1a expression in hepatocytes; shares compounds with PGC1a acetyl up; primary mouse hepatocytes, PGC-1a mRNA qPCR, forskolin; top dose 26 µM; max activity (PGC-1a expression decrease), %; 240 tested, under 10 active; AID 743467;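 active = compound lowering PGC-1a expression with fitted half-maximal concentration at most twice its top tested dose; inconclusive = flat curve with moderate opposite-direction effect, or poor fit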;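 note: 0% = neutral control wells median and 100% = positive control wells median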
Numbers without * were called inactive; i = inactive; ? = inconclusive; / = no result shown; [ ] = dose if it differs, or a comment.

SMILES	PGC1a acetyl up	Hep G6PC suppr	Hep PCK1 suppr	Hep PGC-1a down
CC1CCN(C(=O)COC(=O)c2ccc(Br)o2)CC1	-50.4	/	/	/
N#Cc1cccc(C(c2nnnn2C2CCCC2)N2CCCCCC2)c1 (centres undefined)	?	32.5	231	92.3
Cc1cccc(-n2c(CNC(=O)c3cccc([N+](=O)[O-])c3C)n[nH]c2=S)c1	-45.7	/	/	/
CCOC(=O)CSc1nc2cc3c(cc2cc1C#N)OCCO3	-40.3	/	/	/
O=C(Nc1cnc2ccccc2c1)c1cccnc1	267.2*	/	-14.8	-29.5
CS(=O)(=O)N(CC(=O)N1CCN(c2ccccc2)CC1)c1cccc(Br)c1	-43.4	/	/	/
CCn1cnc2cc(NCc3ccc(N(C)C)cc3)ccc21	-40.1	243.4	/	?
O=C(O)c1cc(O)c2c(c1)C(=O)c1cccc(O)c1C2=O	-67.0	/	/	/
O=C(NCc1cccs1)C1Cc2c(-c3ccc(Cl)cc3)ccnc2O1 (centres undefined)	101.5*	13.3	6.54	47.7
CCN1CCN(Cc2ccc(NC(=O)c3ccc(C)c(NC(=O)c4c[nH]c5cc(C(F)(F)F)ccc5c4=O)c3)cc2C(F)(F)F)CC1	-77.9	/	/	/
COc1cc(NC(=O)CCN2CCN(C)CC2)cc(OC)c1	-49.9	/	/	/
C[C@@H]1CCCCO[C@H](CN(C)Cc2ccc(C(F)(F)F)cc2)[C@H](C)CN([C@H](C)CO)C(=O)c2cc(NC(=O)Cc3ccccc3)ccc2O1	-41.8	/	/	/
CC1(C)CC(=O)C(C=NCC(N)=O)=C(O)C1	-52.2	/	/	/
CO[C@H]1CN(C)C(=O)c2cc(NC(C)=O)ccc2OC[C@@H](C)N(CC2CCCCC2)C[C@@H]1C	-41.0	/	/	/
CCOC(=O)c1sc2nc(C)nc(NCc3ccccc3OC)c2c1C	-62.9	101.0	149	129.2
CCCCN(CC)CCCNC(=O)c1cc2c(=O)n(CC)c3ccccc3c2s1	?	i	214	172.3
COc1cc(NC(=O)c2cccs2)c(OC)cc1NC(=O)CCC(=O)Nc1ccc2ncccc2c1	366.0*	188.8	?	?
CCCN(C)C[C@@H]1Oc2cc(C#C[C@H](C)O)ccc2S(=O)(=O)N([C@H](C)CO)C[C@@H]1C	-50.2	/	/	/
COc1ccc(-c2csc(N(CCCN(C)C)C(=O)c3cccs3)n2)cc1	-46.1	/	/	/
O=C(CCn1nnc2ccccc21)Nc1nnc(Cc2ccccc2)s1	62.8*	-50.5	/	?
CCC(C)NC(=O)c1ccc2c(SCC(=O)O)c3c(nc2c1)CCCC3 (centres undefined)	-41.0	/	/	/
CCCc1nc2c(=O)n(C)c(=O)nc-2n(C)n1	-74.5	/	/	/
CC1(C)CC(=O)C(N=Nc2cc(Cl)c(Cl)c(Cl)c2)=C(O)C1	-48.0	/	/	/
CC(CCC(=O)O)C1CCC2C3CCC4CC(O)CCC4(C)C3CC(O)C12C (centres undefined)	-49.3	/	/	/
Cc1ccc(-n2cccn2)c(CN2CCCC(C(=O)c3sccc3C)C2)c1 (centres undefined)	68.3*	/	/	?
SMILES	PGC1a acetyl up	Hep G6PC suppr	Hep PCK1 suppr	Hep PGC-1a down
O=C(Nc1ccc(N2CCN(Cc3ccccc3F)CC2)cc1)c1ccc([N+](=O)[O-])o1	-72.7	/	/	/
CCn1nc(C)c(CN2CCc3c([nH]c4ccccc34)C2C(C)(C)C)c1C (centres undefined)	150.0*	-23.9	?	50.8
Cc1cc(C)c(NC(=O)c2ccc(S(=O)(=O)N(C)C)cc2)c(C)n1	-50.4	/	/	/
O=C(NC(=S)Nc1ccccc1N1CCCC1)c1cccs1	-50.8	/	/	/
Cc1nn2c(NCCCN3CCOCC3)c3c(nc2c1-c1ccccc1)CCC3	66.9*	i	426	52.6
CC(C)C#Cc1cnc2c(c1)C(=O)N([C@H](C)CO)C[C@H](C)[C@H](CN(C)C(=O)CN1CCOCC1)O2	-57.7	/	/	/
O=C(CSc1nc2ccc(Cl)cc2[nH]1)c1ccc2c(c1)OCO2	-49.1	/	/	/
CCn1c(SC/C=C/c2ccccc2)nnc1-c1cccs1	-49.8	109.0	59.3	153.8
COc1cc2cc(C)c3nnc(SCC(=O)Nc4cc(C)on4)n3c2cc1OC	-40.2	/	/	/
O=C(NCc1ccc(Cl)cc1)C1CCC(CNc2c(N3CCCC3)c(=O)c2=O)CC1 (centres undefined)	-42.9	7.0	43	44.2
C=C1C(=O)[C@]23C[C@H]1CCC2[C@@]1(C)C(C[C@@H]3O)[C@](C)(C(=O)OC)CC[C@@H]1OC(C)=O (some centres undefined)	-103.0	/	/	/
CN1/C(=C/C(=O)c2nc(S(C)(=O)=O)ncc2Cl)C(C)(C)c2ccccc21	-83.4	/	/	/
CCOC(=O)c1ccc(NC(=O)N2CCc3ccccc3C2)cc1	?	25.3[8 µM]	22.4	116.8
Cc1cc(=O)n2[nH]c(=O)c(N=Nc3ccccc3)c2[nH]1	-43.6	/	/	/
C=CCn1cccc(/C=C/C(=O)c2ccc(C(C)(C)C)cc2)c1=S	-52.6	/	/	/
Cc1noc(C)c1NC(=O)Nc1ccc2c(c1)C(=O)N([C@H](C)CO)C[C@@H](C)[C@@H](CN(C)S(=O)(=O)c1ccc(F)cc1)OCCCC[C@@H](C)O2	-42.2	/	/	/
O=C1CCCC(O)=C1N=Nc1ccc2c(c1)OCO2	-46.8	/	/	/
COC(=O)c1ccc[n+](CC(=O)c2ccc(Br)cc2)c1	-43.3	/	/	/
CC(C)NC(=O)N(C)C[C@H]1OCCCC[C@@H](C)Oc2ccc(NC(=O)Cc3ccccc3)cc2C(=O)N([C@@H](C)CO)C[C@H]1C	-55.2	/	/	/
O=C(O)C1CCCN1S(=O)(=O)c1ccc(Br)s1 (centres undefined) (tested in a mixture with another compound)	-42.3	/	/	/
CC(=O)Nc1ccc2c(CSc3nncs3)cc(=O)oc2c1	-46.9	/	/	/
Cc1cc(=O)[nH]c(SCC(=O)N2CCc3ccccc3C2)n1	-51.8	/	/	/
COc1ccc(S(=O)(=O)N(C)CC(=O)Nc2cccc(C(C)=O)c2)cc1Cl	?	16.8	13.4	?
CCCCCOC(=O)Cc1c(O)c2ccccc2n(C)c1=O	-42.8	-30.1	-15.6	-27.3
Cc1cc(C(=O)NNS(=O)(=O)c2ccc(F)cc2)nn1C(C)(C)C	456.0*	/	-0.836	10.1
SMILES	PGC1a acetyl up	Hep G6PC suppr	Hep PCK1 suppr	Hep PGC-1a down
COc1cc(C)c(CN2CCN(S(=O)(=O)c3ccc(Cl)s3)CC2)cc1OC	79.2*	66.3	91	?
C[C@H]1CN([C@@H](C)CO)C(=O)CCCn2nncc2CO[C@@H]1CN(C)C(=O)c1ccc(N2CCN(C)CC2)cc1	-55.6	/	/	/
COC(=O)c1[nH]c2ccc(F)cc2c1NS(=O)(=O)c1ccc(OC)cc1OC	-43.1	/	/	/
Cc1ccc(S(=O)(=O)N[C@H]2C=C[C@H](CC(=O)NCCN3CCCCC3)O[C@H]2CO)cc1	-45.9	/	/	/
O=C(O)CSc1nnc(COc2cccc3ccccc23)o1	-42.2	/	/	/
Cc1noc(C)c1S(=O)(=O)Nc1ccc2c(c1)C(=O)N([C@@H](C)CO)C[C@@H](C)[C@@H](CN(C)CC1CCCCC1)OCCCC[C@@H](C)O2	-84.6	/	/	/
CCOC(=O)CN1C(=N)N(c2nc(NC(C)C)nc(OC)n2)CC1=O	-44.6	/	/	/
C=CCn1c(SCC(=O)NCc2ccccc2)nnc1-c1ccccc1O	-57.8	/	/	/
Cn1c(CO)cnc1SCC(=O)c1ccc(Cl)cc1	-43.1	/	/	/
Cc1c(C(=O)OCC(=O)c2c(N)n(CC(C)C)c(=O)n(C)c2=O)oc2ccccc12	63.6*	66.2	80.7	9.5
O=C1CN(C(=O)COC(=O)/C=C/c2ccco2)c2ccccc2N1	-40.3	/	/	/
